Measured values from BindingDB's records for doi:10.1016/j.bmcl.2010.04.101 (Indian Institute of Technology, 2010).

biological target: T1, Membrane-bound transcription factor site-1 protease (Homo sapiens, UniProt Q14703); test: Inhibition of human recombinant soluble Kexin isozyme 1
T1 sequence (Q14703 whole entry): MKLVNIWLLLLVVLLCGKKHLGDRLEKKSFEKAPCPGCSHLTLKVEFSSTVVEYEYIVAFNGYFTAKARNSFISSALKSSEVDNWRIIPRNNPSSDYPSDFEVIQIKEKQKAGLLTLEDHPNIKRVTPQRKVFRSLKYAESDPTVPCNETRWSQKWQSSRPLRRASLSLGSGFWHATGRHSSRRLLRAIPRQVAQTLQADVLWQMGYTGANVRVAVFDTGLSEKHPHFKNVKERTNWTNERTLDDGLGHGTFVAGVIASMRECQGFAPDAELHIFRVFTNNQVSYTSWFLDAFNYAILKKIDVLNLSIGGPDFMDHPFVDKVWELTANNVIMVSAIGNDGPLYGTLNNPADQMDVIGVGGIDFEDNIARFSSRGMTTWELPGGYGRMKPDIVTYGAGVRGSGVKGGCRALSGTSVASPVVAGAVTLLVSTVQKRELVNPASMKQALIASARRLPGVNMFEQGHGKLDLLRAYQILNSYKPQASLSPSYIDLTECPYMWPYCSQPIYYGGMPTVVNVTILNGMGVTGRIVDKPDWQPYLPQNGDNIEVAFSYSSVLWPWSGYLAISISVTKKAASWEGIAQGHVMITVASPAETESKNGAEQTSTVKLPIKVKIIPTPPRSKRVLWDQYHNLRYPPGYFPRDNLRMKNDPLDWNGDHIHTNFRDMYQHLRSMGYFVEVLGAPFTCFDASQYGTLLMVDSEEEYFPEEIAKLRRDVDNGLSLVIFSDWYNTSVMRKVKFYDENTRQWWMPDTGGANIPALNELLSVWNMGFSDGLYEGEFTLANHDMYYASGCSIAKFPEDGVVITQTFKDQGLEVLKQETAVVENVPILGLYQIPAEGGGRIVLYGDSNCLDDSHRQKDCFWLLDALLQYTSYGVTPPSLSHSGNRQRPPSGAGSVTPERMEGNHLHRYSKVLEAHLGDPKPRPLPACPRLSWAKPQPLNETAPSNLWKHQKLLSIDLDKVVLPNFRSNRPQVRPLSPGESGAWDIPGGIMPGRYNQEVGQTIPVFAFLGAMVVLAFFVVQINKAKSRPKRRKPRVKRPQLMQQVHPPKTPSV
In short: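 Recombinant soluble human SKI-1 (activity normalized to 10 pmol Abz-peptide released per µL per h, 37 °C). Only the E-form was tested, at varying concentrations, with quenched fluorogenic Abz-Q-GPC251–263-Tyx substrate in Tris/Mes/2 mM CaCl2 buffer at 37 °C. RFU (ex 320/em 420 nm) were read from 0–6 h and converted to cleavage rates. Ki came from Dixon plots at 0.1, 0.05 and 0.025 mM substrate.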

| Compound | Ki [µM] |
| --- | --- |
| CC(C)[C@H](NC(=O)COc1ccccc1/N=N/c1ccccc1OCC(=O)N[C@H](C(=O)OCc1ccccc1)C(C)C)C(=O)OCc1ccccc1 | 125 |
| O=C(O)CNC(=O)COc1ccccc1/N=N/c1ccccc1OCC(=O)NCC(=O)O | 265 |
| CC(C)[C@H](NC(=O)COc1ccccc1/N=N/c1ccccc1OCC(=O)N[C@H](C(=O)O)C(C)C)C(=O)O | 75 |

Further lines, results first:

| Ki [µM] | Compound |
| --- | --- |
| 225 | O=C(COc1ccccc1/N=N/c1ccccc1OCC(=O)N[C@@H](Cc1ccccc1)C(=O)O)N[C@@H](Cc1ccccc1)C(=O)O |
| 140 | O=C(COc1ccccc1/N=N/c1ccccc1OCC(=O)N[C@@H](Cc1ccccc1)C(=O)N[C@@H](Cc1ccccc1)C(=O)O)N[C@@H](Cc1ccccc1)C(=O)N[C@@H](Cc1ccccc1)C(=O)O |
| 11.8 | O=C(COc1ccccc1/N=N/c1ccccc1OCC(=O)N[C@@H](Cc1ccccc1)C(=O)OCc1ccccc1)N[C@@H](Cc1ccccc1)C(=O)OCc1ccccc1 |
